From PubChem BioAssay
GPR7 antag: human neuropeptides B/W receptor 1 antagonism; inhibition, % at 4.4 µM; P48145; GPR7-expressing cells, fluorescence antagonist assay; hit rate 1.1% among 290,000; AID 1861; in the data active = inhibition above about 16%, passing the limit was not always enough;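 also: cells stimulated with the agonist NPW; 0% = agonist with vehicle and 100% = vehicle without agonist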
Target sequence (P48145 whole entry, looked up): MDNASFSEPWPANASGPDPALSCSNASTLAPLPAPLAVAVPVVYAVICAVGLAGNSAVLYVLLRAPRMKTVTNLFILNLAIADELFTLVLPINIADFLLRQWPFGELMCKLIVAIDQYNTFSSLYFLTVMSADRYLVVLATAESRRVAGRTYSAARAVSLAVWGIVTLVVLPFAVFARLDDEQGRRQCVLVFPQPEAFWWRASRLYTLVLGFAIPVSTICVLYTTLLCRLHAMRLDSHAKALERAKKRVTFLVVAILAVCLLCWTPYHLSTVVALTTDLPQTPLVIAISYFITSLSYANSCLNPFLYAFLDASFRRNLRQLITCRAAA
TAAR1 ag: human TAAR1 agonism | hit rate 0.99% among 360,000 | Q96RJ0 | activation, % at 3 µM | CHO RD-HGA16 TAAR1, Fluo-8 calcium fluorescence; vehicle wells 0%, saturating PEA agonist 100%;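 active = activation above the mean activation of all test compounds in the run plus 3 SD, cut at about 38% in these data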
Target sequence (Q96RJ0 whole entry, looked up): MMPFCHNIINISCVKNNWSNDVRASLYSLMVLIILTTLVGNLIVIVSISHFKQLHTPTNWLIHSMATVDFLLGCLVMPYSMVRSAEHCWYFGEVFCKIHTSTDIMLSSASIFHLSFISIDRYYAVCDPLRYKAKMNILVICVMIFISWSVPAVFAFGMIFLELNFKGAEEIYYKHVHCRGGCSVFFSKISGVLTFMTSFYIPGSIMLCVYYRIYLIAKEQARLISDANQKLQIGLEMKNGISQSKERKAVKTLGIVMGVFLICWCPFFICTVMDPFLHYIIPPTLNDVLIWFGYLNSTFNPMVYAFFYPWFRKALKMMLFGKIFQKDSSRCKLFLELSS
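Test system: RD-HGA16 (CHO) cells co-expressing Gα16 and hTAAR1 | Doses: Single dose, 3 µM | Schedule: 17-24 h seeding, 75 min 37 °C dye, 30 min RT | Evaluation: % activation from peak over basal fluorescence ratio, DMSO-to-PEA scaled | Technique: Kinetic Fluo-8 calcium fluorescence | Benchmarks: Low control DMSO, high control PEA (EC100)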
DAGLB inhibitor: diacylglycerol lipase beta (human) inhibition; Q8NCG7; HEK293T DAGLB membrane lysate, EnzChek fluorogenic substrate; inhibition, % at 5.17 µM; hit rate 0.059% among 340,000; in the data active = inhibition above about 34%;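 also: 0% = enzyme with vehicle and 100% = wells lacking enzyme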
TAAR1 antag: antagonists of human TAAR1. Q96RJ0. CHO RD-HGA16 TAAR1, Fluo-8 calcium fluorescence, antagonist. inhibition, % at 3 µM. hit rate 1.5% among 360,000. AID 624466;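 active = inhibition above a per-plate cutoff, the mean inhibition of test compounds on that plate plus 3 SD, cut at about 49% in these data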;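 also: 0% = DMSO plus EC80 beta-PEA response and 100% = DMSO alone without agonist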
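Test system: CHO RD-HGA16 cells bearing hTAAR1 | Reagent: β-PEA, EC80 | Compound dosing: 3 µM, single point | Schedule: Dye loading 75 min at 37 °C, then 30 min room temperature | Signal: Calcium fluorescence with Fluo-8 | Evaluation: Percent inhibition of PEA-evoked calcium signal, max/basal emission ratio | Control set: DMSO-only wells and EC80 β-PEA-stimulated wells | Repeats: Singlicate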
MPTP inh: inhibitors of mitochondrial permeability transition pore | hit rate 1.4% among 360,000 | isolated mouse mitochondria, Ca2+ swelling absorbance, 30 min | inhibition, % at 10 µM;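 active = inhibition of 50% or more, scaled per plate between neutral and stimulator controls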;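 also: 0% = DMSO wells given calcium and 100% = 1 mM EGTA wells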
MPTP counter: membrane potential counter-screen of mitochondrial pore inhibitors; AID 624504; inhibition, % at 10 µM; hit rate 78% among 5,000; isolated mitochondria, Rhodamine 123 fluorescence; shares compounds with MPTP inh; in the data active = inhibition above about 22%;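 also: 0% = DMSO vehicle and 100% = positive control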
MPTP swell DR: MPTP inhibition, dose response swelling confirmation. shares compounds with MPTP inh. isolated mitochondria swelling, absorbance. IC50, µM. hit rate 58% among 780. AID 651561; in the data active = IC50 below about 20 µM
MPTP cs DR: MPTP inhibitor counter-screen activity, dose response | shares compounds with MPTP inh | isolated mitochondria counterscreen, fluorescence read-out | IC50, µM | hit rate 49% among 780 | AID 651564; in the data active = IC50 below about 80 µM
* hit, by the source's call; i = inactive; . = not tested or not shown. Compounds with a hit are over-represented: about 4% of the library has one in this group of screens.

SMILES	GPR7 antag	TAAR1 ag	DAGLB inhibitor	TAAR1 antag	MPTP inh	MPTP counter	others
Cc1ccc(CSc2nccc(-c3c(C)nc4ccccn34)n2)cc1	-5	2	.	-19	61*	13	MPTP swell DR=i;MPTP cs DR=>80
COc1ccc(CCNCc2ccc(OCc3ccccc3)cc2)cc1	16	44*	-6	-9	98*	-2	MPTP swell DR=4.4*;MPTP cs DR=28*
CC1(C(=O)NS(=O)(=O)c2ccc(C#N)cc2)CCN1C(=O)C1(c2ccccc2)CC1 (stereo unspecified)	.	0	.	-28	0	.
O=C(Cc1ccccc1)NNC(=O)Nc1cccc(Cl)c1	-5	1	0	-12	0	.
Cc1ccc(CSCCNC(=O)c2ccccc2)cc1	2	4	-3	-13	0	.
COc1ccc(C(O)c2nc(-c3cccc(F)c3)cs2)cc1 (stereo unspecified)	.	7	.	-13	1	.
CC(=O)NC(NC(=S)Nc1ccc(N=Nc2ccccc2C)cc1C)C(Cl)(Cl)Cl (stereo unspecified)	-7	2	3	3	88*	63*
COc1ccc(OCCCCc2c(C)n[nH]c2C)cc1	.	-1	-1	-8	51*	36*
O=C(Nc1ccc(F)cc1)Nc1nnc(-c2ccncc2)s1	0	37	5	6	91*	89*
Cc1ccc(OCc2nc3c4c(ncn3n2)-c2ccccc2CC42CCCC2)cc1	-1	0	-3	4	57*	-8	MPTP swell DR=8.4*;MPTP cs DR=>80
Cc1ccc(SCC(=O)Nc2cc([N+](=O)[O-])ccc2O)cc1	-3	16	10	10	102*	99*
CCOc1ccc(Nc2cc(C)c3ccccc3n2)cc1	17	9	-2	14	1	.
CN(CCO)C(=O)c1nc[nH]c1C(=O)N1CCN(c2ccccc2)CC1	.	0	.	-7	.	.
CC(C)(C)c1ccc(Cn2c(=N)n(CC(O)c3ccco3)c3ccccc32)cc1 (stereo unspecified)	24*	.	1	.	56*	21*
O=C(Nc1cccc(-c2cccc(F)c2)c1)C1CCN(C2CCC2)CC1	17	34	0	-7	64*	-8	MPTP swell DR=7.7*;MPTP cs DR=58*
N#Cc1ccc(NC(=O)Nc2ccc(Oc3ccc(NC(=O)Nc4ccc(C#N)cc4)cc3)cc2)cc1	10	14	0	22	16	.
CC(C)(C)NC(=O)C(c1ccc(C(F)(F)F)cc1)n1c(=O)c(-c2ccco2)nc2ccccc21 (stereo unspecified)	.	-1	.	-35	2	.
CC(=O)CC(=O)O[C@@H]1C=C[C@H](NC(=O)OC(C)(C)C)C1	.	1	.	-3	.	.
O=C(/C=C/c1ccccc1)NC(NC(=S)Nc1ccc(C(=O)O)cc1)C(Cl)(Cl)Cl (stereo unspecified)	-3	3	6	-3	6	.
Cc1ccc(SCCC(=O)Nc2ccc(Br)c(C)c2)cc1	-2	3	-21	18	86*	92*
Cc1cc2c(cc1C)-n1nnnc1C(N1CCN(c3ncccc3C#N)CC1)C(=O)N2 (stereo unspecified)	.	15	.	-5	1	.
Cc1cccc(COCC(CC(C)C)N2CCN(C(=O)c3ccc(C(F)(F)F)cc3)CCC2=O)c1 (stereo unspecified)	4	2	-5	-4	0	.
Cc1nn(S(=O)(=O)c2ccc(Cl)cc2)c(C)c1Sc1ccc([N+](=O)[O-])cc1	-11	8	0	-14	61*	41*
CCc1ccc(Nc2cc(C(=O)NCCCN3CCOCC3)c3ccccc3n2)cc1	5	28	6	43	52*	-25	MPTP swell DR=i;MPTP cs DR=>80
CCc1ccc(OCC(=O)NC(NC(=S)Nc2ccc(Cl)cc2)C(Cl)(Cl)Cl)cc1 (stereo unspecified)	-10	10	-3	19	98*	81*
SMILES	GPR7 antag	TAAR1 ag	DAGLB inhibitor	TAAR1 antag	MPTP inh	MPTP counter	others
Cc1c(C(=O)NCc2ccc(F)cc2)oc2ccc(S(=O)(=O)N3CCOCC3)cc12	6	20	0	48	0	.
COc1ccc(S(=O)(=O)N2CCN(c3ccc(C)cc3C)CC2)cc1OC	-26	0	-6	-6	57*	82*
Cc1ccc(Nc2nc(NCc3ccco3)c3ccccc3n2)cc1	34*	50*	1	-3	93*	89*
Cc1c(CN(C)C(=O)c2sc3cc(Cl)ccc3c2Cl)cnn1C	-2	8	-1	6	84*	80*
Cc1ccc(S(=O)(=O)N(CC(=O)Nc2ccc(Cl)c([N+](=O)[O-])c2)C2CCCCC2)cc1	-14	-1	-7	6	91*	81*
O=C(Nc1cccc(S(=O)(=O)N2CCCCC2)c1)c1ccccc1NS(=O)(=O)c1ccc(F)cc1	-3	7	4	13	96*	81*
O=C(O)CCCCCN1C(=O)/C(=C\c2ccc(-c3ccc(Cl)cc3)o2)SC1=S	-9	1	0	9	88*	47*
CC(C)N(C[C@@H]1CSCCS(=O)(=O)N1)C1CCCCC1	.	0	.	2	.	.
CC1(C(=O)NCc2ccccc2)Oc2ccccc2NC1=O (stereo unspecified)	-9	10	0	3	0	.
CC1(C)CC(=O)C=C(c2ccccc2-c2cccc(C(N)=O)c2)C1=O	.	1	.	-4	.	.
CCCNC(=S)N1CCN(c2nc(-c3ccc(C)cc3)cs2)CC1	-10	0	-6	48	99*	81*
COc1ccc(NC(=S)Nc2ccc3nsnc3c2)cc1	8	7	-11	12	60*	78*
Fc1cccc2sc(Nc3nc4c(F)cccc4s3)nc12	-1	2	4	32	56*	69*
COc1ccc(CNCCC(c2ccc(F)cc2)c2ccc(OC)cc2)cc1 (stereo unspecified)	47*	12	-4	25	56*	-8
CC(C)(C)C(=O)NC(NC(=S)Nc1sc2c(c1C#N)CCCC2)C(Cl)(Cl)Cl (stereo unspecified)	-10	13	1	11	94*	53*
Fc1ccc(NC(=S)N2CCOCC2)c(F)c1	-14	0	-1	2	1	.
CCC1C/C(=C\c2cc(OC)c(OC)cc2OC)C(=O)/C(=C/c2cc(OC)c(OC)cc2OC)C1 (stereo unspecified)	-17	.	1	.	1	.
Cc1cccc(NC(=S)Nc2cccc(C(F)(F)F)c2)n1	-7	2	-5	-7	1	.
